KDM4C inh – KDM4C (human) demethylase inhibition; Q9H3R0; GST-KDM4C 2-372, H3K9me3 peptide, LANCE TR-FRET; inhibition, % at 12.5 µM; 96,000 tested, 0.15% active;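 active = mean replicate inhibition above about 25%, with at least 55% of replicates also reaching it, limit read from the data, passing the limit was not always enough; inconclusive = only one of those two conditions met; inactive = neither condition met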
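Material: GST-tagged GASC-1 (JMJD2C) catalytic fragment, aa 2-372 / Quantity: enzyme final amount 10 nM / Medium: HEPES buffer, pH 7.5, plus ascorbate / Doses: one test concentration per compound / Incubation: 30 min reaction, 60 min detection, RT / Measured by: LANCE TR-FRET / Read-out: inhibition from TR-FRET ratio decrease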
IDH1 mut inh – blocks human IDH1 R132H reductase activity. O75874. diaphorase/resazurin fluorescence, 60 min. inhibition, % at 10 µM. 70,000 tested, 0.18% active; in the data active = inhibition above about 34%; inconclusive = no clear call, values can overlap the other calls; inactive = below about 11%
Target sequence (O75874 whole entry R132H): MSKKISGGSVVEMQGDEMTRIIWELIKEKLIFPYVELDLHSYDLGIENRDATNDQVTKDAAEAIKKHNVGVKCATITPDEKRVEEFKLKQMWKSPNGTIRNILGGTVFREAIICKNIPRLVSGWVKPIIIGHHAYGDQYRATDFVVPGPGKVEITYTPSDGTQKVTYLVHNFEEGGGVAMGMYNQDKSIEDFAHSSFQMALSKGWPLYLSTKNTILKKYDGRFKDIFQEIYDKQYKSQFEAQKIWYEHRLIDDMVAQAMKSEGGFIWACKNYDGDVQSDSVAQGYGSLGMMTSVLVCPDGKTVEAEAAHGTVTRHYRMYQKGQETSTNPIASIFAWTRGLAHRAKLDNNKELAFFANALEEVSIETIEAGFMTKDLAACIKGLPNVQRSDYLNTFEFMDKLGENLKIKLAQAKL
T cruzi growth-1 – T. cruzi proliferation inhibition; T. cruzi beta-gal in NIH3T3, GalScreen luminescence, 90 h; inhibition, % at 8.34 µM; 77,000 tested, 5.9% active; AID 624255;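 active = mean inhibition above about 93%, with at least 55% of replicates each passing it, limit read from the data, passing the limit was not always enough; inconclusive = only one of those two conditions holds; inactive = neither condition holds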
T cruzi growth-2 – inhibitors of T. cruzi proliferation | shares compounds with T cruzi growth-1 | T. cruzi beta-gal in NIH3T3, GalScreen luminescence, 90 h | inhibition, % at 8.35 µM | 5,600 tested, 72% active;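 active = mean replicate inhibition above about 95% and at least 55% of replicates individually reaching it, limit read from the data; inconclusive = only one of the two criteria is met; inactive = neither criterion is met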
T cruzi growth-3 – blocks T. cruzi growth in NIH3T3 host cells; shares compounds with T cruzi growth-1; T. cruzi beta-gal in NIH3T3, GalScreen luminescence, 90 h; inhibition, % at 2.09 µM; 5,600 tested, 21% active; AID 651740;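 active = mean inhibition above about 95%, with at least 55% of replicates also reaching it, limit read from the data; inconclusive = meets just one of the two conditions; inactive = meets neither condition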
3T3 cytotox – NIH/3T3 (mouse) viability loss; cytotoxicity (signal decrease), % at 8.35 µM; NIH/3T3 viability, CellTiter-Glo ATP luminescence, 90 h; 5,600 tested, 14% active; AID 651742; shares compounds with T cruzi growth-1;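 active = mean signal decrease across replicates above about 35% based on untreated-well scatter, with enough replicates individually passing, limit read from the data; inconclusive = no rule stated though some were filed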
3T3 cytotox 2 – NIH/3T3 (mouse) viability loss; shares compounds with T cruzi growth-1; NIH/3T3 viability, CellTiter-Glo ATP luminescence, 90 h; inhibition, % at 24.9 µM; 5,600 tested, 56% active; AID 651744;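 active = mean loss of cell viability signal at or above a set limit, and enough replicates individually reaching it; inconclusive = meets only the mean limit or only the replicate share; inactive = meets neither condition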
Numbers stand for hits; 0 = inactive; ? = inconclusive; - = no result shown; + = active, no number. This is one part of a sample in which hits are shown more often than they occur.

SMILES | KDM4C inh | IDH1 mut inh | T cruzi growth-1 | T cruzi growth-2 | T cruzi growth-3 | 3T3 cytotox | 3T3 cytotox 2
CNC[C@H]1Oc2cc(C#Cc3ccccc3OC)ccc2S(=O)(=O)N([C@@H](C)CO)C[C@@H]1C | 0 | 0 | 103 | 106 | 0 | ? | 104
Cc1ccccc1S(=O)(=O)N1CC[C@@H]2[C@H]1c1cc(-c3cccc(F)c3)ccc1N[C@@H]2CO | 0 | - | 107 | 100 | 0 | 0 | 106
O=C(Nc1ccc(C(F)(F)F)cc1)Nc1ccc2c(c1)[C@@H]1C[C@@H](CC(=O)N3CCc4ccccc4C3)O[C@@H](CO)[C@@H]1O2 | 0 | 0 | 0 | - | - | - | -
N#C[C@H]1[C@H](c2ccc(C#CC3CCCC3)cc2)[C@@H](CO)N1S(=O)(=O)c1ccccc1 | 0 | - | 100.0 | 95.5 | 99.2 | 0 | 105.7
CC(C)(C)[S@](=O)N1Cc2cc(C(=O)NCc3ccncc3)nc(-c3cccc(-c4ccc(C#N)cc4)c3)c2[C@@H]1CCO | 0 | 0 | 99.4 | 102.7 | 0 | 0 | ?
CCc1csc(N2[C@H](C#N)[C@H](c3ccc(C4=CCCC4)cc3)[C@@H]2CO)n1 | 0 | - | 102 | 107 | 112 | 0 | 36
C[C@@H]1CN([C@H](C)CO)C(=O)c2cc(NC(=O)Nc3ccc(C(F)(F)F)cc3)ccc2O[C@@H](C)CCCCO[C@@H]1CN(C)C(=O)NC1CCCCC1 | 0 | - | 0 | - | - | - | -
O=C(CSCCO)Nc1ccc(F)cc1 | - | 0 | - | - | - | - | -
Cc1noc(C)c1S(=O)(=O)N(C)C[C@H]1OCCCC[C@H](C)Oc2ccc(NC(=O)Nc3cccc4ccccc34)cc2C(=O)N([C@@H](C)CO)C[C@@H]1C | 0 | 0 | 99.9 | 108.7 | ? | 0 | 53.6
Cn1nnnc1SCC(=O)Nc1ccc(F)c(F)c1 | - | 0 | - | - | - | - | -
C[C@@H]1CCCCO[C@@H](CN(C)C(=O)Nc2ccc3c(c2)OCO3)[C@H](C)CN([C@H](C)CO)C(=O)c2cc(NC(=O)NC3CCCCC3)ccc2O1 | 0 | - | ? | 108.1 | 0 | 0 | 0
O=C(c1ccc2c(c1)OCO2)N1CC[C@@H]2[C@@H](CO)Nc3ccc(C#Cc4ccccc4)cc3[C@@H]21 | 0 | - | 0 | - | - | - | -
O=S(=O)(c1cccs1)N1CCCCN2[C@H](C1)[C@H](c1ccc(C3=CCCC3)cc1)[C@@H]2CO | 0 | - | 0 | - | - | - | -
Cc1ccccc1S(=O)(=O)N1CC[C@@H]2[C@H](CO)Nc3ccc(-c4cccc(F)c4)cc3[C@@H]21 | 0 | - | 105 | ? | 109 | 0 | 104
C[C@@H]1CN([C@@H](C)CO)C(=O)c2cccc(NC(=O)C3CC3)c2O[C@H]1CN(C)C(=O)Nc1ccc(F)cc1 | 0 | 0 | 107.6 | 96.2 | 0 | 0 | 0
C[C@H](O)C#Cc1ccc2c(c1)O[C@H](CN(C)Cc1ccc(-c3ccccc3)cc1)[C@H](C)CN([C@@H](C)CO)S2(=O)=O | 0 | - | 108.6 | 98.5 | 100.6 | 47.3 | 104.4
CN1C(=O)c2cc(NC(=O)c3ccc(F)c(F)c3)ccc2OC[C@H]2O[C@H](CC(=O)N[C@@H]3CCN(Cc4ccccc4)C3)CC[C@H]21 | 0 | - | 0 | - | - | - | -
Cn1c(SCC(=O)N2c3ccccc3Sc3ccccc32)nnc1-c1ccccc1Cl | - | 0 | - | - | - | - | -
C[C@H](CO)N1C[C@H](C)[C@@H](CN(C)Cc2ccccc2)Oc2cc(-c3ccccc3)ccc2S1(=O)=O | 0 | 0 | 0 | - | - | - | -
C[C@H]1CN([C@@H](C)CO)S(=O)(=O)c2ccc(-c3ccncc3)cc2O[C@H]1CN(C)C(=O)Nc1ccc(C(F)(F)F)cc1 | 0 | 0 | 0 | - | - | - | -
C[C@H]1CN([C@@H](C)CO)C(=O)c2cc(NS(=O)(=O)c3ccc(Cl)cc3)ccc2O[C@H]1CN(C)Cc1ccc(-c2ccccc2)cc1 | 0 | 0 | 0 | - | - | - | -
O=C(O)CSc1ccc(Br)c2cccc(C(=O)O)c12 | - | 0 | - | - | - | - | -
Cn1cnc(S(=O)(=O)N2CC[C@@H]3[C@H]2c2cc(-c4cccc(F)c4)ccc2N[C@@H]3CO)c1 | 0 | - | ? | 101 | 0 | 0 | 0
CC1(C)CC[C@]2(C(=O)O[C@@H]3O[C@H](CO[C@@H]4O[C@H](CO[C@@H]5O[C@H](CO)[C@@H](O)[C@H](O)[C@H]5O)[C@@H](O)[C@H](O)[C@H]4O)[C@@H](O)[C@H](O[C@@H]4O[C@H](CO)[C@@H](O)[C@H](O)[C@H]4O)[C@H]3O)CC[C@]3(C)C(=CCC4[C@@]5(C)CC[C@H](O)[C@@](C)(C(=O)O)C5CC[C@]43C)C2C1 (stereo partly specified) | - | 0 | - | - | - | - | -
C/C=C/c1cnc2c(c1)C(=O)N([C@H](C)CO)C[C@@H](C)[C@H](CN(C)S(=O)(=O)c1ccccc1F)O2 | 0 | 0 | - | - | - | - | -
COc1ccc(CN(C)C[C@H]2Oc3c(NC(=O)c4nc5ccccc5s4)cccc3C(=O)N([C@@H](C)CO)C[C@@H]2C)cc1 | 0 | 0 | 0 | - | - | - | -

From PubChem BioAssay
